Mdm2 ligase inh = inhibitors of human Mdm2 E3 ubiquitin ligase. Q00987. cell-based MDM2 ubiquitination luciferase reporter, 2 h; 0 = plate control, 100 = twice control, blank-subtracted. signal enhancement, % at 5 µM. actives 0.11% (n = 210,000). AID 1230;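 active = signal enhancement of 30% or more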;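 also: luminescence tracks abundance of the self-degrading MDM2-luciferase fusion protein; higher signal means inhibition of MDM2 E3 ligase activity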
Target sequence (Q00987 whole entry, looked up, the tested form may be a part): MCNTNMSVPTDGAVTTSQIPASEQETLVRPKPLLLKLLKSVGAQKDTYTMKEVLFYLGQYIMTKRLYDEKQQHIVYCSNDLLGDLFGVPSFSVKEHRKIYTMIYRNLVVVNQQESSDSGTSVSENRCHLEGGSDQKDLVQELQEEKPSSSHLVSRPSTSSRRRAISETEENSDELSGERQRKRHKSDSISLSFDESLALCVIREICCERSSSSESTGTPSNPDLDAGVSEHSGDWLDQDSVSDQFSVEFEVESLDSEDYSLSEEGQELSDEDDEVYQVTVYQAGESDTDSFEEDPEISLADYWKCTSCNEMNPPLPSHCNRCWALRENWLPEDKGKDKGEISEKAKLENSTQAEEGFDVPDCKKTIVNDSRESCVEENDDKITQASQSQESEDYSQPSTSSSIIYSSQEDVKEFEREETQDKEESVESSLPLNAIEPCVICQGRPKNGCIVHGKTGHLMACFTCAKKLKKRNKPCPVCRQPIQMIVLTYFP
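Assay system: mammalian cells stably expressing self-ubiquitinating, self-degrading MDM2 E3–luciferase fusion. Quantity: 2000 cells in each well. Medium: DMEM culture medium. Compound dosing: single-point 5 µM. Timing: cell settling 4 h, compound treatment 2 h, both 37 °C. Technique: luciferase luminescence. Read-out basis: percent signal gain over controls, blank-subtracted. Benchmarks: plate controls and plate blanks.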
PERK inhibitor = blocks human PERK kinase; CHO PERK-DD fusion, SEAP luminescence translation reporter; inhibition, % at 5.6 µM; actives 0.17% (n = 220,000); AID 1416;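 active = inhibition above the mean inhibition of all tested compounds plus 3 SD, set separately per screening campaign, cut at about 2.9% in these data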;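 also: PERK kinase domain activated by AP20187 dimerizer at 100 nM; 0% = DMSO with dimerizer and 100% = rapamycin at 8.4 µM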
STAT1 act = STAT1 signaling activation; NIH 3T3 STAT1-luciferase reporter, IFN-gamma, luminescence; 100% = IFN-gamma alone, no compound; actives 2.6% (n = 200,000); activation (% of control), % at 5.5 µM;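 active = activation above the screen-wide mean activation plus 3 SD, cut at about 130% in these data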;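 also: raw ratio to IFN-gamma control signal so 100% means no change and 0% no light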
AHR activator = human AHR activation; P35869; AHR-responsive luciferase reporter cells, luminescence; activation, % at 5 µM; actives 2.5% (n = 320,000); AID 2796; in the data active = activation above about 47%;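 also: 0% = vehicle wells and 100% = reference agonist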
APP 5'UTR act = activates APP 5'UTR luciferase reporter | SH-SY5Y APP 5'UTR luciferase reporter, luminescence; zero percent = DMSO vehicle wells | activation, % at 2 µM | actives 1% (n = 190,000);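 active = activation above a set limit, based on mean plus 3 SD of controls, cut at about 140% in these data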
NF-kB neuron act = compounds increasing NF-kB expression in human neuronal cells | actives 1.6% (n = 190,000) | NF-kB reporter expression; active compounds read high | AID 1239 | fold change at 12.5 µM; in the data active = fold change above about 3.3
Active calls of the source: *; / = no result given. Most compounds without a hit are left out; they make up all but 4.5% or so of the library.

SMILES | Mdm2 ligase inh | PERK inhibitor | STAT1 act | AHR activator | APP 5'UTR act | NF-kB neuron act
c1ccc(Oc2cccc(Oc3ccccc3)n2)cc1 | / | / | / | -1 | / | /
C#CCNC(=O)C1=C[C@H](C(C)(C)C)C[C@H](OCCCCO)O1 | / | / | / | 3 | / | /
O=C(Nc1ccc(F)cc1F)c1cc2nc3c(c(C(F)(F)F)n2n1)CCCC3 | -16 | 1 | 105 | 3 | 173* | 0.45
Cc1cc(Nc2ccccc2)n(-c2ccccc2)n1 | 3 | 1 | 96 | 3 | -12 | 0.89
O=C(CC1NCCc2ccccc21)Nc1ccc(Cl)cc1 (stereo not drawn) | 10 | 0 | 97 | 75* | 6 | 0.99
CCN1CCN(C(=O)CCCn2c(C)c3cnn(-c4ccccc4)c(=O)c3c2C)CC1 | -6 | 1 | 101 | 4 | 16 | 1.1
COc1ccc(C(=O)n2c(C)c(CCO)c(=O)n2C)cc1 | -4 | 1 | 105 | 7 | 5 | 0.89
CCOc1cc2[nH]c(=S)n(CCC(=O)NCc3ccco3)c(=O)c2cc1OCC | -11 | 0 | 106 | 1 | -1 | 1.2
O=C(/C=C/NNC(=O)c1ccc(Cl)cc1)c1ccccc1 | -9 | 1 | 133* | 8 | 1 | 0.91
Cc1ccc(S(=O)(=O)C2(C(=O)NCc3ccc4c(c3)OCO4)CC2)cc1 | -11 | 0 | 96 | 31 | 2 | 1.1
COc1ccc(C(CNC(=O)C(Cc2ccccc2)NC(N)=O)N(C)C)cc1 (stereo not drawn) | / | / | / | 8 | / | /
Cc1nnc(NC(=O)c2sc3ccccc3c2Cl)s1 | -53 | 0 | 78 | 48* | 65 | 3.3*
Cc1ccc(C(=O)Nc2ccc(Br)c(C(F)(F)F)c2)cc1 | 2 | 0 | 143* | -3 | 108 | 3.2
O=C(Nc1ccccc1)Nc1ccccc1Br | -4 | 0 | 115 | 25 | 56 | 2.2
Cc1nc2nc(-c3cccs3)[nH]c2cc1Br | / | / | / | 58* | / | /
C=CCN1C(=O)SC(Cc2cccc(OC)c2O)C1=O (stereo not drawn) | -3 | 0 | 99 | -3 | -9 | 1.3
Oc1ccc(F)cc1-c1cc(-c2ccc3c(c2)OCCO3)n[nH]1 | -25 | 0 | 110 | 9 | 197* | 11*
CCOC(=O)C(=CN(CCc1ccccc1)CC(=O)OC)C(=O)OCC | / | 0 | 107 | -3 | 12 | 1.2
Cc1cc(C)nc(Nc2ncc(O)n2-c2ccc(C)c(Cl)c2)n1 | -15 | -1 | 92 | 57* | -11 | 1.1
CN(C)CCOC(=O)/C(=C/c1cn(C)c2ccccc12)NC(=O)c1ccccc1 | -85 | -2 | / | 63* | / | /
Cc1cc(O)ccc1Nc1nc(-c2cccs2)cs1 | -19 | 0 | 121 | -5 | 148* | 7.2*
Cc1cc(Cl)ccc1OCCCC(=O)NO | -11 | 0 | 88 | -3 | 19 | 3.9*
CCc1ccccc1NC(=O)Nc1ccc(F)cc1 | -8 | 1 | 88 | 9 | -2 | 1.1
Cc1ccc(N(C(=O)c2csnn2)C(C(=O)NC2CCCC2)c2ccccn2)cc1 (stereo not drawn) | / | / | / | 1 | / | /
C=CCSc1n[nH]c2nc3c(c(=O)n12)C1(CCCC1)Cc1ccccc1-3 | 5 | 0 | 88 | 59* | -12 | 1.7
SMILES | Mdm2 ligase inh | PERK inhibitor | STAT1 act | AHR activator | APP 5'UTR act | NF-kB neuron act
CCOC(=O)c1c(N/N=C/c2cccnc2)n[nH]c1C | -14 | -1 | / | 52* | / | /
COc1ccc(/C=C/c2c(-c3ccc(OC)cc3)oc(=O)c3cc(OC)c(OC)cc23)cc1 | / | / | / | 7 | / | /
Cc1ccc(NC(=O)CC(C)c2ccccc2)cc1S(=O)(=O)N1CCOCC1 (stereo not drawn) | / | / | / | -1 | / | /
CNc1ccccc1C(=O)OCC(=O)c1ccccc1 | / | 1 | 124 | 0 | -4 | 1.4
O=C(Nc1nc(-c2ccc(F)cc2)cs1)c1cccc(N2C(=O)CCC2=O)c1 | / | / | / | 48* | / | /
Brc1cccc(Nc2nc(-c3cccnc3)cs2)c1 | / | / | / | 70* | / | /
COc1ccc(OC)c(S(=O)(=O)Nc2ccc(-c3ccc4nncn4n3)cc2)c1 | / | / | / | 0 | / | /
O=C(c1cccn2c(=O)c3cc(Br)ccc3nc12)N1CCN(c2ccccn2)CC1 | 4 | -1 | 96 | 74* | -3 | 1.2
COc1ccc(OC)c(Nc2nc(-c3sc(NC(=O)C(C)(C)C)nc3C)cs2)c1 | -19 | -1 | 102 | 61* | -5 | 0.85
N=C1C(c2nc3ccccc3s2)=C(O)CN1C1CCCCC1 | 11 | 0 | 147* | 17 | 42 | 1.1
COc1ccc(C)cc1NC(=O)CN(C)C1CCCCC1 | / | / | / | -1 | / | /
COc1ccc(CCC(=O)OCC(=O)c2ccc(C)cc2)cc1 | -9 | 0 | 104 | 3 | 25 | 1.4
Cc1nnc2n(c1=O)N=C(c1ccc(Cl)cc1)CS2 | -10 | 1 | 132* | 79* | 112 | 2.9
OCc1nc2c(ccc3ccccc32)[nH]1 | / | / | / | 13 | / | /
O=C(CSc1ncccn1)n1c2c(c3ccccc31)CCCC2 | -5 | 1 | 108 | 70* | 1 | 1
Nc1cccc(CCc2nc3cc4ccccc4cc3[nH]2)c1 | -3 | 1 | 131* | 62* | -17 | 4.2*
CC(=O)n1nc(-c2ccccc2)cc1-c1ccccc1 | / | / | / | 58* | / | /
NCCCn1c(C(=O)c2cc(Cl)c(N)c(Cl)c2)c2ccc([N+](=O)[O-])cc2[n+]1[O-] | / | / | / | 115* | / | /
CC1(C)CC(=O)c2sc(NC(=O)c3ccccc3)nc2C1 | -50 | 2 | 128 | 6 | 170* | 3.5*
NC(=O)C(=O)N/N=C1\CCc2ccccc21 | -14 | 1 | 131* | 15 | 41 | 1.5
COc1cccc(-c2nnc(-c3ccco3)o2)c1 | -41 | 0 | 144* | 51* | 109 | 3
O=C1CCC/C1=C/Nc1ccc2c(c1)OCO2 | -12 | 0 | 118 | 73* | 13 | 0.9
COC(=O)c1ccc(CNC(=O)CSC2=NCCS2)cc1 | 2 | 0 | 94 | 0 | 14 | 1.3
COc1ccc(-c2cc(-c3c(O)c(OC)c4occc4c3OC)[nH]n2)cc1OC | 5 | 0 | 87 | -5 | 18 | 0.64
O=C1[C@H]2[C@@H](C(=O)N1c1cccc3ccccc13)C1(C(=O)c3ccccc3C1=O)N1CCC[C@@H]21 | -14 | 1 | 104 | 5 | 1 | 3.4*
CC(=O)Nc1ccc(-c2cn3ccsc3n2)cc1 | -13 | 1 | 136* | -2 | 64 | 3.4*
O=C1C=C(Nc2ccccc2)C(=O)c2ccccc21 | -31 | 0 | 132* | 11 | 140* | 8.2*
Cc1n(Cc2ccccc2)c2ccccc2[n+]1Cc1ccccc1 | / | / | / | 1 | / | /
C#CCn1c(=NC(=O)c2cccs2)sc2cccc(OC)c21 | -2 | 1 | 122 | 22 | 16 | 1.4

High-throughput results deposited in PubChem by several laboratories.
